Laboratory results reported in ChEMBL document CHEMBL1135739, “Radiolabeled amino acids for tumor imaging with PET: radiosynthesis and biological evaluation of 2-amino-3-[18F]fluoro-2-methylpropanoic acid and 3-[18F]fluoro-2-methyl-2-(methylamino)propanoic acid” (J Med Chem, 2002).
Several values for one entry are separate records, joined by “and”; a condition that tells them apart may be missing. Equal entries are not always repeated.

What was measured:
Rattus norvegicus [1] = species on record: Rattus norvegicus; test: Radioactivity distribution in testis of normal fischer rat after injection of [18F]-fluoro-2-methyl-2-(methylamino)propanoic acid after 120 min.; format: ADME, organism-based; conditions: in vivo, 2 h
Summary of the method: (§1)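 Male Fischer 344 rats (200–250 g), fed ad libitum, under intramuscular ketamine:xylazine anesthesia, got ~85 μCi radiotracer in 0.3 mL sterile water by tail-vein catheter. Groups of four were killed at 5, 30, 60 or 120 min. Dissected tissues were weighed and gamma-counted with dose standards. Counts were decay-corrected and given as %ID/g, mean ± standard error. Tissues were compared by one-way ANOVA.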

Rattus norvegicus [2] = species on record: Rattus norvegicus; test: Radioactivity distribution in testis of normal fischer rat after injection of [18F]-fluoro-2-methyl-2-(methylamino)propanoic acid after 30 min.; format: ADME, organism-based; conditions: in vivo, 0.5 h; summary of the method: as §1
Rattus norvegicus [3] = species on record: Rattus norvegicus; test: Radioactivity distribution in kidney of normal fischer rat after injection of [18F]-fluoro-2-methyl-2-(methylamino)propanoic acid after 120 min.; format: ADME, organism-based; conditions: in vivo, 2 h
Summary of the method: (§2)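 Normal male Fischer 344 rats (200–250 g), anesthetized with i.m. ketamine:xylazine (1:1), got ~85 μCi of tracer in 0.3 mL sterile water i.v. via tail-vein catheter. Groups of four were killed at 5, 30, 60 or 120 min. Tissues were weighed and gamma-counted against dose standards, and counts were decay-corrected to %ID/g. Results are mean ± standard error (n = 4), compared by one-way ANOVA.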

Rattus norvegicus [4] = species on record: Rattus norvegicus; test: Radioactivity distribution in kidney of normal fischer rat after injection of [18F]-fluoro-2-methyl-2-(methylamino)propanoic acid after 30 min.; format: ADME, organism-based; conditions: in vivo, 0.5 h; summary of the method: as §2
Rattus norvegicus [5] = species on record: Rattus norvegicus; test: Radioactivity distribution in kidney of normal fischer rat after injection of [18F]-fluoro-2-methyl-2-(methylamino)propanoic acid after 5 min.; format: ADME, organism-based; conditions: in vivo; summary of the method: as §2
Rattus norvegicus [6] = species on record: Rattus norvegicus; test: Radioactivity distribution in kidney of normal fischer rat after injection of [18F]-fluoro-2-methyl-2-(methylamino)propanoic acid after 60 min.; format: ADME, organism-based; conditions: in vivo, 1 h; summary of the method: as §2
Rattus norvegicus [7] = species on record: Rattus norvegicus; test: Radioactivity distribution in pancreas of normal fischer rat after injection of [18F]-fluoro-2-methyl-2-(methylamino)propanoic acid after 120 min.; format: ADME, organism-based; conditions: in vivo, 2 h
Summary of the method: (§3)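 Male Fischer 344 rats (200–250 g), fed ad libitum, anesthetized with intramuscular ketamine:xylazine (1:1, 0.1 mL/100 g). About 85 μCi tracer in 0.3 mL sterile water was given by tail-vein catheter. Groups of four were killed at 5, 30, 60 or 120 min. Tissues were weighed and gamma-counted against dose standards, decay-corrected, and expressed as %ID/g (mean ± standard error).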

Rattus norvegicus [8] = species on record: Rattus norvegicus; test: Radioactivity distribution in pancreas of normal fischer rat after injection of [18F]-fluoro-2-methyl-2-(methylamino)propanoic acid after 30 min.; format: ADME, organism-based; conditions: in vivo, 0.5 h; summary of the method: as §3
Rattus norvegicus [9] = species on record: Rattus norvegicus; test: Radioactivity distribution in blood of normal fischer rat after injection of [18F]-fluoro-2-methyl-2-(methylamino)propanoic acid after 120 min.; format: ADME, organism-based; conditions: in vivo, 2 h; summary of the method: as §2
Rattus norvegicus [10] = species on record: Rattus norvegicus; test: Radioactivity distribution in blood of normal fischer rat after injection of [18F]-fluoro-2-methyl-2-(methylamino)propanoic acid after 30 min.; format: ADME, organism-based; conditions: in vivo, 0.5 h; summary of the method: as §2
Rattus norvegicus [11] = species on record: Rattus norvegicus; test: Radioactivity distribution in blood of normal fischer rat after injection of [18F]-fluoro-2-methyl-2-(methylamino)propanoic acid after 5 min.; format: ADME, organism-based; conditions: in vivo; summary of the method: as §2
Rattus norvegicus [12] = species on record: Rattus norvegicus; test: Radioactivity distribution in blood of normal fischer rat after injection of [18F]-fluoro-2-methyl-2-(methylamino)propanoic acid after 60 min.; format: ADME, organism-based; conditions: in vivo, 1 h; summary of the method: as §2
Rattus norvegicus [13] = species on record: Rattus norvegicus; test: Radioactivity distribution in brain of normal fischer rat after injection of [18F]-fluoro-2-methyl-2-(methylamino)propanoic acid after 5 min.; format: ADME, organism-based; conditions: in vivo; summary of the method: as §2
Rattus norvegicus [14] = species on record: Rattus norvegicus; test: Radioactivity distribution in brain of normal fischer rat after injection of [18F]-fluoro-2-methyl-2-(methylamino)propanoic acid after 60 min.; format: ADME, organism-based; conditions: in vivo, 1 h; summary of the method: as §2
Rattus norvegicus [15] = species on record: Rattus norvegicus; test: Radioactivity distribution in muscle of normal fischer rat after injection of [18F]-fluoro-2-methyl-2-(methylamino)propanoic acid after 120 min.; format: ADME, organism-based, Muscle tissue; conditions: in vivo, 2 h; summary of the method: as §3
Rattus norvegicus [16] = species on record: Rattus norvegicus; test: Radioactivity distribution in muscle of normal fischer rat after injection of [18F]-fluoro-2-methyl-2-(methylamino)propanoic acid after 30 min.; format: ADME, organism-based, Muscle tissue; conditions: in vivo, 0.5 h; summary of the method: as §3
Rattus norvegicus [17] = species on record: Rattus norvegicus; test: Radioactivity distribution in brain of normal fischer rat after injection of [18F]-fluoro-2-methyl-2-(methylamino)propanoic acid after 30 min.; format: ADME, organism-based; conditions: in vivo, 0.5 h; summary of the method: as §2
Rattus norvegicus [18] = species on record: Rattus norvegicus; test: Radioactivity distribution in spleen of normal fischer rat after injection of [18F]-fluoro-2-methyl-2-(methylamino)propanoic acid after 120 min.; format: ADME, organism-based; conditions: in vivo, 2 h; summary of the method: as §3
Rattus norvegicus [19] = species on record: Rattus norvegicus; test: Radioactivity distribution in spleen of normal fischer rat after injection of [18F]-fluoro-2-methyl-2-(methylamino)propanoic acid after 30 min.; format: ADME, organism-based; conditions: in vivo, 0.5 h; summary of the method: as §1
Rattus norvegicus [20] = species on record: Rattus norvegicus; test: Radioactivity distribution in spleen of normal fischer rat after injection of [18F]-fluoro-2-methyl-2-(methylamino)propanoic acid after 5 min.; format: ADME, organism-based; conditions: in vivo; summary of the method: as §1
Rattus norvegicus [21] = species on record: Rattus norvegicus; test: Radioactivity distribution in spleen of normal fischer rat after injection of [18F]-fluoro-2-methyl-2-(methylamino)propanoic acid after 60 min.; format: ADME, organism-based; conditions: in vivo, 1 h; summary of the method: as §1
Rattus norvegicus [22] = species on record: Rattus norvegicus; test: Radioactivity distribution in lung of normal fischer rat after injection of [18F]-fluoro-2-methyl-2-(methylamino)propanoic acid after 120 min.; format: ADME, organism-based; conditions: in vivo, 2 h; summary of the method: as §3
Rattus norvegicus [23] = species on record: Rattus norvegicus; test: Radioactivity distribution in lung of normal fischer rat after injection of [18F]-fluoro-2-methyl-2-(methylamino)propanoic acid after 30 min.; format: ADME, organism-based; conditions: in vivo, 0.5 h; summary of the method: as §3

Question: `CNC(C)(C[18F])C(=O)O.Cl` (stereo not drawn) was tested. Which ID/g (Rattus norvegicus [1]) did it give?
Answer: 0.06% and 0.08%

Question: And the ID/g (Rattus norvegicus [2])?
Answer: 0.11%

Question: What about the ID/g (Rattus norvegicus [3]) of the same molecule?
Answer: 1.36% and 1.59%

Question: And the ID/g (Rattus norvegicus [4])?
Answer: 4.6%

Question: And the ID/g (Rattus norvegicus [5])?
Answer: 8.12% and 9.33%

Question: And the ID/g (Rattus norvegicus [6])?
Answer: 2.73% and 2.79%

Question: And the ID/g (Rattus norvegicus [7])?
Answer: 2.88% and 1.74%

Question: What about the ID/g (Rattus norvegicus [8]) of the same molecule?
Answer: 3%

Question: What about the ID/g (Rattus norvegicus [9]) of the same molecule?
Answer: 0.1%

Question: And the ID/g (Rattus norvegicus [10])?
Answer: 0.3%

Question: What about the ID/g (Rattus norvegicus [11]) of the same molecule?
Answer: 0.61% and 0.69%

Question: What about the ID/g (Rattus norvegicus [12]) of the same molecule?
Answer: 0.18% and 0.17%

Question: What about the ID/g (Rattus norvegicus [13]) of the same molecule?
Answer: 0.04% and < 0.032%

Question: What about the ID/g (Rattus norvegicus [14]) of the same molecule?
Answer: 0.03% and < 0.022%

Question: And the ID/g (Rattus norvegicus [15])?
Answer: 0.13% and 0.16%

Question: What about the ID/g (Rattus norvegicus [16]) of the same molecule?
Answer: 0.16%

Question: What about the ID/g (Rattus norvegicus [17]) of the same molecule?
Answer: 0.04%

Question: And the ID/g (Rattus norvegicus [18])?
Answer: 0.47% and 0.4%

Question: What about the ID/g (Rattus norvegicus [19]) of the same molecule?
Answer: 0.75%

Question: What about the ID/g (Rattus norvegicus [20]) of the same molecule?
Answer: 0.44% and 0.47%

Question: What about the ID/g (Rattus norvegicus [21]) of the same molecule?
Answer: 0.68% and 0.45%

Question: And the ID/g (Rattus norvegicus [22])?
Answer: 0.3% and 0.19%

Question: And the ID/g (Rattus norvegicus [23])?
Answer: 0.5%
